Measured values reported in ChEMBL document CHEMBL1121502, “Antiallergy activity of 10-oxo-10-H-pyridazino[6,1-b]quinazoline-2-carboxylic acids” (1980).

Columns and labels:
Format in all cases: functional
Rattus norvegicus [1] = test: Antiallergic activity is evaluated for its ability to inhibit reaginic passive cutaneous anaphylaxis (PCA) in rats dosed at 0.5 mg/kg intravenously; details: route intravenous
Summary of the method: (§1)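 Antiserum dilutions were injected intradermally at several back sites. 48 h later, rats were challenged i.v. with 1 mg ovalbumin in 1 mL saline containing 0.25% Evans blue. Diameter was plotted against relative antiserum concentration, and the least-squares line was extrapolated to zero antiserum. Groups of five animals were used.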

Rattus norvegicus [2] = test: Antiallergy activity is evaluated for its ability to inhibit passive cutaneous anaphylaxis (PCA) in rats, dosed perorally; details: po; summary of the method: as §1
Rattus norvegicus [3] = test: Antiallergic activity is evaluated for its ability to inhibit reaginic passive cutaneous anaphylaxis (PCA) in rats dosed intravenously; details: iv; summary of the method: as §1
Rattus norvegicus [4] = test: Antiallergic activity is evaluated for its ability to inhibit reaginic passive cutaneous anaphylaxis (PCA) in rats dosed at 5 mg/kg intravenously; details: ip, in the assay text read “intraperitoneally” for “intravenously”; summary of the method: as §1
Rattus norvegicus [5] = test: Antiallergic activity is evaluated for its ability to inhibit reaginic passive cutaneous anaphylaxis (PCA) in rats dosed perorally; details: po; summary of the method: as §1
Rattus norvegicus [6] = test: Antiallergic activity is evaluated for its ability to inhibit reaginic passive cutaneous anaphylaxis (PCA) in rats dosed intravenously; Value ranges from 1-2; details: iv; summary of the method: as §1

Row | SMILES | inhibition in vivo at 0.5 mg/kg (Rattus norvegicus [1]) [%] | inhibition in vivo at 5 mg/kg (Rattus norvegicus [4]) [%] | other results
1 | O=C(O)c1ccc2nc3cc4ccccc4cc3c(=O)n2n1 | 36 | – | –
2 | Cc1ccc2nc3ccc(C(=O)O)cn3c(=O)c2c1 | – | – | ED50 (Rattus norvegicus [2]): 0.7 mg/kg; ED50 (Rattus norvegicus [3]): 0.05 mg/kg
3 | COC(=O)c1ccc2c(=O)n3nc(Cl)ccc3nc2c1 | – | 0 | –
4 | O=C1c2ccccc2S(=O)(=O)c2cc(-c3nn[nH]n3)ccc21 [DOXANTRAZOLE] | – | – | ED50 (Rattus norvegicus [5]): 5 mg/kg; ED50 (Rattus norvegicus [3]): 1 mg/kg
5 | O=C(O)c1ccc2nc3ccc(Cl)cc3c(=O)n2n1 | 91 | – | –
6 | O=C(O)c1ccc2nc3ccc(Cl)nn3c(=O)c2c1 | – | 0 | –
7 | COc1ccc2nc3ccc(C(=O)O)nn3c(=O)c2c1 | 8 | – | –
8 | COC(=O)c1ccc2nc3ccc(Cl)nn3c(=O)c2c1 | – | 6 | –
9 | O=C(O)c1ccc2nc3ccccc3c(=O)n2n1 | 76 | – | –
10 | Cc1ccc2c(=O)n3nc(C(=O)O)ccc3nc2c1 | 32 | – | –
11 | Cc1ccc2nc3ccc(C(=O)O)nn3c(=O)c2c1 | 0 | – | –
12 | O=C(O)c1ccc2c(=O)n3nc(Cl)ccc3nc2c1 | – | 0 | –
13 | O=C([O-])c1cc(=O)c2c(OCC(O)COc3cccc4oc(C(=O)[O-])cc(=O)c34)cccc2o1.[Na+].[Na+] [CROMOLYN SODIUM] | – | – | ED50 (Rattus norvegicus [6]): 1 mg/kg
